Measurements as given in ChEMBL document CHEMBL1153344, “Synthesis of casimiroin and optimization of its quinone reductase 2 and aromatase inhibitory activities” (J Med Chem, 2009).
pIC50: −log10 of the molar value.

Columns and labels:
[1] = biological target: T1, Ribosyldihydronicotinamide dehydrogenase [quinone] (Homo sapiens, UniProt P16083); assay: Inhibition of human quinone reductase 2 expressed in Escherichia coli BL21(DE3) incubated at 23 degC by MTT assay
T1 sequence (P16083 whole entry): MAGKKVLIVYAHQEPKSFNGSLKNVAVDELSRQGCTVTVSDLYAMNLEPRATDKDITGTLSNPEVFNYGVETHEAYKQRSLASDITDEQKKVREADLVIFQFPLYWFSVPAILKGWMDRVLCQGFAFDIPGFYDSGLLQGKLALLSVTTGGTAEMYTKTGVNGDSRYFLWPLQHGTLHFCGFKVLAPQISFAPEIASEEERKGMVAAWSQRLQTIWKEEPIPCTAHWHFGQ

Aromatase = biological target: T2, Aromatase (Homo sapiens, UniProt P11511)
T2 sequence (P11511 whole entry): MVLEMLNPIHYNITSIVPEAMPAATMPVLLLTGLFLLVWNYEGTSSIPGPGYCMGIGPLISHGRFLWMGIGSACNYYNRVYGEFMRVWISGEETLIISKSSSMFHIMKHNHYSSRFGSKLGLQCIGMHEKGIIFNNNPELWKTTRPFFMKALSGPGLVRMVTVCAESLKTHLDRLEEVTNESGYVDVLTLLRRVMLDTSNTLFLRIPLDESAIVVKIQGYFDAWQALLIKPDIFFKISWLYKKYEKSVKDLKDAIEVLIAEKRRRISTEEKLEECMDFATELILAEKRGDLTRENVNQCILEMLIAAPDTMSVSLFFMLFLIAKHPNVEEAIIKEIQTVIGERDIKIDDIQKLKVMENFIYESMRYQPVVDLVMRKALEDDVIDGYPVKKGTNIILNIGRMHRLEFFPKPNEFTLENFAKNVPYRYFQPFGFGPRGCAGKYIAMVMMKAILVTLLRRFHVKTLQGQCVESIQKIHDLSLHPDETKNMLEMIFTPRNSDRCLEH

[2] = Cytotoxicity against mouse Hepa-1c1c7 cells after 72 hrs by sulforhodamine B assay; format: functional, cell-based; settings: Hepa-1c1c7, 72 h
Method in brief: (§1)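 Cells seeded at 5.0×10^4 cells/mL in 96-well plates, given compound in 10% DMSO (10 µL) for final 0–20 µg/mL, 72 h incubation; zero-day control plate 30 min at 37 °C. Fixed with cold 50% TCA 30 min at 4 °C, stained 0.4% sulforhodamine B in 1% acetic acid 30 min, dye solubilized in 10 mM Tris base pH 10, absorbance 515 nm.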

MCF7 = assay: Cytotoxicity against human MCF7 cells after 72 hrs by sulforhodamine B assay; format: functional, cell-based; settings: MCF7, 72 h; method in brief: as §1
LNCaP = assay: Cytotoxicity against human LNCAP cells after 72 hrs by sulforhodamine B assay; format: functional, cell-based; method in brief: as §1
[3] = Cytotoxicity against human Lu cells after 72 hrs by sulforhodamine B assay; format: functional, cell-based; method in brief: as §1

| SMILES | pIC50 [1] | pIC50 (Aromatase) | pIC50 [2] | pIC50 (MCF7) | pIC50 (LNCaP) | pIC50 [3] |
| --- | --- | --- | --- | --- | --- | --- |
| Cc1cc(=O)n(C)c2ccccc12 | 4.74 | < 3.94 | < 3.94 | < 3.94 | < 3.94 | < 3.94 |
| Cc1cc(=O)[nH]c2ccccc12 | < 3.30 | < 3.90 | < 3.90 | < 3.90 | < 3.90 | < 3.90 |
| COc1cc(=O)n(C)c2c3c(ccc12)OCO3 [CASIMIROIN] | 4.27 | 5.41 | < 4.07 | < 4.07 | < 4.07 | < 4.07 |
| COc1ccc(OC)c2c(C)cc(=O)[nH]c12 | 4.97 | 4.57 | < 4.04 | < 4.04 | < 4.04 | < 4.04 |
| COc1ccc2c(C)cc(=O)[nH]c2c1OC | 4.53 | 4.50 | < 4.04 | < 4.04 | < 4.04 | < 4.04 |
| COc1cc(OC)c2[nH]c(=O)cc(C)c2c1 | 5.06 | < 4.04 | < 4.04 | < 4.04 | < 4.04 | < 4.04 |
| Cc1cc(=O)n(C)c2c3c(ccc12)OCO3 | 5.21 | 5.90 | < 4.04 | < 4.04 | < 4.04 | < 4.04 |
| Cc1cc(=O)n(C)c2c1C(=O)C=CC2=O | < 3.30 | < 4.01 | 4.27 | 4.22 | 4.24 | 4.31 |
| Cc1cc(=O)[nH]c2c3c(ccc12)OCO3 | 4.97 | < 4.01 | < 4.01 | < 4.01 | < 4.01 | < 4.01 |
| COc1cccc2c(C)cc(=O)n(C)c12 | 5.24 | 5.69 | < 4.01 | < 4.01 | < 4.01 | < 4.01 |
| COc1cccc2c(C)cc(=O)[nH]c12 | 4.62 | < 3.98 | < 3.98 | < 3.98 | < 3.98 | < 3.98 |
| COc1c(OC)c(OC)c2c(C)cc(=O)[nH]c2c1OC | < 3.30 | 5.25 | < 4.14 | < 4.14 | < 4.14 | < 4.14 |

Continued, in another order:

| pIC50 [1] | pIC50 (Aromatase) | SMILES | pIC50 [2] | pIC50 (MCF7) | pIC50 (LNCaP) | pIC50 [3] |
| --- | --- | --- | --- | --- | --- | --- |
| 5.22 | 4.83 | COc1cc(OC)c2[nH]c(=O)cc(C)c2c1OC | 4.46 | 4.37 | 4.34 | 4.45 |
| 4.97 | 7.00 | COc1cc(OC)c2c(c(C)cc(=O)n2C)c1OC | 4.15 | < 4.12 | < 4.12 | 4.16 |
| 5.39 | 6.02 | COc1ccc(OC)c2c1c(C)cc(=O)n2C | < 4.07 | < 4.07 | < 4.07 | < 4.07 |
| 5.03 | 5.24 | COc1ccc2c(C)cc(=O)n(C)c2c1OC | < 4.07 | < 4.07 | < 4.07 | < 4.07 |
| < 3.30 | 6.12 | COc1c(OC)c(OC)c2c(c(C)cc(=O)n2C)c1OC | < 4.17 | < 4.17 | < 4.17 | < 4.17 |
| 5.15 | 5.57 | COc1cc2c(C)cc(=O)n(C)c2c(OC)c1OC | < 4.12 | < 4.12 | < 4.12 | < 4.12 |
| 5.00 | 4.73 | COc1cc2c(C)cc(=O)[nH]c2c(OC)c1OC | < 4.10 | < 4.10 | < 4.10 | < 4.10 |
| 5.72 | 6.02 | COc1cc(OC)c2c(c1)c(C)cc(=O)n2C | < 4.07 | < 4.07 | < 4.07 | < 4.07 |
